Bioassay records deposited in PubChem BioAssay by The Scripps Research Institute Molecular Screening Center.
Shown are actives, neighbours in structure and some others; about 1.2% of the full set was active somewhere.
procasp7 counter: counter-screen: procaspase-7 (human) activation; recombinant procaspase-7, Ac-DEVD-pNA absorbance 405 nm; D23A/D198A/D206A triple mutant, cannot self-cleave; scale: DMSO 0, 5 µM enzyme 100; activation, % at 8.5 µM; 330,000 tested, 0.093% active;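 active = percent activation above the screen-wide mean plus 3 SD, cut at about 25% in these data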
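System: Uncleavable procaspase-7 mutant enzyme; Amount: 2 µM procaspase-7 mutant as dispensed; Schedule: 1 h compound preincubation, 2 h substrate cleavage, 25 °C; Measured by: 405 nm absorbance of p-nitroaniline; Evaluation: percent activation from buffer-corrected 0–120 min absorbance change; Control set: low DMSO alone, high DMSO plus 5 µM PC-7.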
proCasp3 act: procaspase-3 (human) activation. P42574. recombinant procaspase-3 D3A, Ac-DEVD-pNA absorbance 405 nm. activation, % at 8.5 µM. 330,000 tested, 0.11% active;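 active = activation above the mean of all tested compounds plus 3 SD, cut at about 21% in these data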;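 note: 0% = DMSO alone and 100% = DMSO wells spiked with extra 5 µM PC-3 D3A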
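Evaluation: percent activation relative to control range; Material: Procaspase-3 D3A mutant, all three cleavage aspartates alanine; Compound: single dose, 8.5 µM nominal compound, 0.8% DMSO; Replication: one well per compound; Signal: absorbance at 405 nm, 0 and 120 min; Schedule: 1 h preincubation plus 2 h reaction at 25 °C.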
PP1 counter: counter-screen for PP5 inhibitors: inhibitors of human PP1-alpha | purified PP1alpha, OMFP fluorescence | inhibition, % at 6.7 µM | 320,000 tested, 0.9% active;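 active = inhibition above the mean inhibition of all tested compounds plus 3 SD, computed separately for each screening campaign, cut at about 15% in these data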
PP5 primary: inhibitors of human protein phosphatase 5 (PP5); purified PP5c, OMFP substrate fluorescence; 320,000 tested, 0.18% active; inhibition, % at 6.7 µM;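 active = inhibition above the campaign's mean inhibition across all tested compounds plus 3 SD, cut at about 9.5% in these data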;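 note: 0% = DMSO only and 100% = 100 µM cantharidin control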
Target sequence (P53041 whole entry, looked up): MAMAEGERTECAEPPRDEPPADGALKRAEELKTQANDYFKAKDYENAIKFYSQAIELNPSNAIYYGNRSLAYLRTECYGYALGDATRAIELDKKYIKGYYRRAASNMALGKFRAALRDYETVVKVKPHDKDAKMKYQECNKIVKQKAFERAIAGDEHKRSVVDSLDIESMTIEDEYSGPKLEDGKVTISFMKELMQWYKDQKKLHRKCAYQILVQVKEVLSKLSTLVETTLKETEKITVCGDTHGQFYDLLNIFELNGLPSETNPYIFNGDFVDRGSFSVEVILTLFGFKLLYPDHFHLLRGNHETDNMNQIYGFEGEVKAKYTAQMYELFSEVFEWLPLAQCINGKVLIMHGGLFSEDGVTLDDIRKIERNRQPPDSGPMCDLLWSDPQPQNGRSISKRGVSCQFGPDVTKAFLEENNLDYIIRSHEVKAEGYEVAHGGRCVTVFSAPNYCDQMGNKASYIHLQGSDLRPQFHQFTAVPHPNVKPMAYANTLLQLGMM
PP1 inh confirm: human PP1 phosphatase inhibition, confirmation. inhibition, % at 6.7 µM. 1,900 tested, 52% active. shares compounds with PP1 counter. AID 2358. purified PP1alpha, OMFP substrate fluorescence;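 active = mean PP1 inhibition above a set limit taken from the earlier primary screen, cut at about 15% in these data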
PP5 counter: counter-screen for PP1 inhibitors: human PP5 phosphatase inhibition. shares compounds with PP1 counter. purified PP5c, OMFP fluorescence. inhibition, % at 6.7 µM. 1,900 tested, 4% active;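 active = mean PP5 inhibition over triplicate wells above about 9.5% taken from the earlier PP1 screen, limit read from the data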
* = called active by the depositor; . = no result shown.

SMILES | procasp7 counter | proCasp3 act | PP1 counter | PP5 primary | PP1 inh confirm | PP5 counter
O=C(Nc1cc(S(=O)(=O)N2CCCCC2)ccc1Cl)c1ccccc1NS(=O)(=O)c1ccc(F)cc1 | 8.8 | -3.4 | 19.9* | 6.8 | 13.7 | 7.5
COc1ccc([N+](=O)[O-])cc1NC(=O)c1ccc(Br)s1 | -3.2 | 11.1 | 17.7* | -0.4 | 21.1* | -6.2
CN(C)C(CNC(=O)c1cc2ccccc2o1)c1ccco1 (stereo unspecified) | -1.3 | -2.9 | . | . | . | .
O=C1CC(C(=O)Nc2ccc(F)c(Cl)c2)N=C(N2CCCCC2)N1 (stereo unspecified) | 7.8 | -2.4 | 1.6 | -3.4 | . | .
COc1ccc2c(c1)cc(C(=O)N/N=C/c1c(O)c(C(=O)O)cc3ccccc13)n2C | -56.7 | -26.3 | 34.8* | 3.7 | 29.8* | 0.6
CCn1c(=O)c(C(=O)NNC(=O)c2ccccc2Cl)c(O)c2ccccc21 | 0.6 | 3.6 | 19.1* | 1.4 | 13.9 | -2.3
Cc1ccc(S(=O)(=O)N[C@@H](CO)C(=O)N[C@@H](Cc2ccc(O)cc2)C(=O)O)cc1 | 9.2 | 3.9 | 0.0 | -2.4 | . | .
CCOC(=O)c1ccc(NC(=O)N2CCN(c3ccccc3OC)CC2)cc1 | 7.4 | 6.5 | -5.2 | 3.0 | . | .
Cc1ccc2[nH]c(=O)c(-c3nc4cc(C)ccn4c3NCc3ccco3)cc2c1 | 3.0 | 3.9 | 18.2* | 1.1 | 20.6* | 2.9
O=C(N/N=C/c1ccc(O)cc1O)c1ccc(NC(=O)C2CCCCC2)cc1 | 9.5 | 48.1* | 50.0* | 2.2 | 36.2* | -3.5
Cc1c(NC(=O)c2ccc(-c3ccccc3)cc2)cccc1C(=O)O | 2.9 | 6.8 | 1.5 | 0.9 | . | .
CC1(C)CC(NC(=O)c2cc(S(=O)(=O)N3CCOCC3)c(Cl)cc2Cl)CC(C)(C)N1 | 9.4 | 7.1 | -6.8 | 2.6 | . | .
CC(C)C(=O)Nc1ccc(C(=O)c2ccccc2)cc1 | 2.9 | 1.4 | -75.1 | 1.2 | -0.6 | -3.5
O=C(O)c1nc(-c2ccccc2)n(-c2ccccc2)n1 | -0.8 | 3.2 | 6.6 | -1.0 | . | .
CC(=O)NC(c1cc(Cl)c2cccnc2c1O)C(C)C (stereo unspecified) | 4.1 | 1.4 | 1.2 | 2.5 | . | .
COc1ccccc1C1c2c(C)nn(-c3ccccc3)c2NC(=O)C1NC(=O)c1ccccc1 (stereo unspecified) | 6.1 | 2.8 | -1.0 | 0.4 | . | .
Cc1ccc(NS(=O)(=O)c2ccc(NC(=O)c3ccccc3C(=O)O)cc2)cc1C | 4.9 | 7.5 | -1.0 | 0.9 | . | .
O=c1cc(-c2ccccc2)[nH]n1-c1nc2ccccc2s1 | -6.4 | 4.7 | 18.1* | 2.2 | 7.9 | 2.0
c1ccc(-c2n[nH]c(-c3ccccn3)n2)nc1 | -8.8 | 6.8 | 27.3* | 2.4 | 23.3* | -6.1
COc1ccc(CNC(=O)COC(=O)CN2C(=O)C3CC=CCC3C2=O)cc1 (stereo unspecified) | 9.5 | 5.8 | . | . | . | .
O=C(CCN1C(=O)c2ccccc2S1(=O)=O)Nc1cccc(F)c1 | -3.3 | 7.7 | -2.3 | -0.1 | . | .
CCCNC(=O)c1ccc(CNc2c(N3CCC(C(=O)OCC)CC3)c(=O)c2=O)cc1 | -2.2 | -2.9 | -1.7 | 1.7 | . | .
C/C(=N\NC(=O)COc1ccc(C)cc1C(C)C)c1ccc(-n2ccnc2)cc1 | -5.6 | 1.8 | 17.8* | 0.4 | 17.5* | -0.5
O=C(CNC(=O)c1ccccc1Cl)NCCc1cccs1 | -4.0 | 7.5 | . | . | . | .
O=C(Nc1nnc(-c2ccc(Cl)cc2)o1)c1nc2ccccc2s1 | 0.5 | 4.2 | 22.1* | 0.7 | 26.2* | -3.5
Cc1ccccc1N1CCN(C2=NC(=O)/C(=C\c3cccs3)S2)CC1 | -2.5 | 5.2 | 11.1 | 0.5 | . | .
C#CCOCCOCCOCCNc1nc(N2CCN(C(=O)CCCCCCCCCCNC(=O)Cn3cc(CCCCCN)nn3)CC2)nc(N2CCN(C(=O)CCCCCCCCCCNC(=O)[C@H]([C@@H](C)CC)n3cc(CCCCN=C(N)N)nn3)CC2)n1 | 0.1 | -3.1 | 70.5* | 3.4 | 55.1* | 0.7
CCOC(=O)Oc1c(OC)cc(C(=O)O[C@@H]2C[C@@H]3CN4CCc5c([nH]c6cc(OC)ccc56)[C@H]4C[C@@H]3[C@H](C(=O)OC)[C@H]2OC)cc1OC | -10.4 | -2.8 | 19.5* | -9.2 | -0.4 | 4.6
COc1c(N2CCN(C(=S)NCc3ccccc3)C(C)C2)c(F)cc2c(=O)c(C(=O)O)cn(C3CC3)c12 (stereo unspecified) | 1.4 | 6.8 | 43.3* | 2.8 | 32.8* | -4.2
